Molecules are shown by their SMILES. ≈ marks a conversion by molar mass, not a printed value. Calls of active or inactive are those of the source. The rule behind the calls is not given here.

Our source for the MIC and Activity values is ChEMBL document CHEMBL1151326, “Phytoalexins from hairy roots of Hyoscyamus albus treated with methyl jasmonate” (1998).

One test has as its system Bacillus subtilis. Kind of test: Antibacterial activity against Bacillus subtilis after 2 days by agar plate dilution method. It is filed as functional. Conditions: 48 h. In a few lines:
(§1)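 Agar plate dilution: each sample concentration is incorporated into soybean casein digest (SCD) agar. Gram-positive bacteria are applied to the agar surface and incubated 2 days at 30 °C. Activity is judged by whether colonies form.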

Another test concerns Staphylococcus aureus. The test can be described thus: Antibacterial activity against Staphylococcus aureus after 2 days by agar plate dilution method. The test is classed as functional. The note with it: 48 h. In a few lines:
as §1

The subject of a further test is Botrytis cinerea. The test can be described thus: Antifungal activity against Botrytis cinerea after 2 days by agar plate dilution method. The test is classed as functional, organism-based. In a few lines:
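Agar plate dilution: each sample concentration is incorporated into potato dextrose (PD) agar. Fungus is applied to the agar surface and incubated 2 days at 30 °C. Activity is judged by whether spores form.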

As for `C=C(C)[C@@H]1C[C@@H](OC(=O)C=C(C)C)[C@@]2(C1)C(C)=CC(=O)[C@H](O)[C@H]2C`, the minimal inhibitory concentration (MIC) – broadly, the lowest concentration found to suppress growth – with Bacillus subtilis was 250 mg/L (≈ 752 µM); with Staphylococcus aureus it was 100 mg/L (≈ 301 µM).
For `C=C(C)[C@@H]1CC[C@@]2(C1)C(C)=CC(=O)C[C@H]2C` [SOLAVETIVONE], in that order: 100 mg/L (≈ 458 µM) and 100 mg/L (≈ 458 µM).
As to `C=C(C)[C@@H]1C[C@@H](OC(=O)C(C)C)[C@@]2(C1)C(C)=CC(=O)[C@H](O)[C@H]2C`, the MIC against Bacillus subtilis and in the test on Staphylococcus aureus was 250 mg/L (≈ 780 µM) throughout.
Take `C=C(C)[C@@H]1C[C@@H](OC(=O)/C(C)=C/C)[C@@]2(C1)C(C)=CC(=O)[C@H](O)[C@H]2C`: the MIC turned out to be 250 mg/L (≈ 752 µM) against Bacillus subtilis and 100 mg/L (≈ 301 µM) with Staphylococcus aureus. In the test on Botrytis cinerea, the result was Active.
Take `C=C(C)[C@@H]1C[C@@H](O)[C@@]2(C1)C(C)=CC(=O)[C@H](O)[C@H]2C`: the minimal inhibitory concentration (MIC) against Bacillus subtilis and in the test with Staphylococcus aureus was 500 mg/L (≈ 2000 µM) throughout.
